Test results from ChEMBL document CHEMBL2203279, “Synthesis and pharmacokinetic profile of rhein- boswellic acid conjugate” (Bioorg Med Chem Lett, 2012).

How the values were obtained:
[1] = Prodrug conversion in phosphate buffer assessed as half life of hydrolysis at pH 7.4; type: physicochemical
Summary of the method: (§1)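 Prodrug (10 mg) incubated in aqueous buffer (HCl pH 1.2 or phosphate pH 7.4) at 37 ± 0.5 °C, stirred at 100 rpm; aliquots withdrawn with medium replacement at intervals up to 7 h. Residual prodrug and released rhein/boswellic acid quantified by RP-HPLC at 211 nm. First-order rate constant from slope of log residual prodrug vs time; triplicate, mean taken.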

Blood [2] = experiment: Drug uptake in po dosed Wistar rat blood at 3 hrs; type: ADME, organism-based; conditions: in vivo
Summary of the method: (§2)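 Overnight-fasted Wistar rats (water allowed) given prodrug 2.5 mg in 0.5 mL saline orally. Blood taken by retro-orbital puncture at intervals over up to 8 h, processed by methanol protein precipitation and centrifugation, and analysed by RP-HPLC for intact prodrug, rhein and boswellic acid, expressed as percent of administered dose.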

[3] = Drug excretion in po dosed Wistar rat feces assessed as boswellic acid up to 24 hrs; type: ADME, organism-based; conditions: in vivo
Summary of the method: (§3)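 Wistar rats given prodrug 2.5 mg in 0.5 mL saline orally after overnight fast; urine and feces collected from metabolic cages at intervals over 24 h and pooled. Urine diluted 10-fold and feces 100-fold in phosphate buffer pH 7.4, then analysed by RP-HPLC for intact prodrug, rhein and boswellic acid as percent.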

[4] = Drug excretion in po dosed Wistar rat feces up to 24 hrs; type: ADME, organism-based; conditions: faeces, read-out: Drug excretion; summary of the method: as §3
Blood [5] = experiment: Prodrug conversion in po dosed Wistar rat blood assessed as rhein production from 4 to 7 hrs; type: ADME, organism-based; conditions: in vivo; summary of the method: as §2
[6] = n-Octanol-phosphate buffer partition coefficient, log P of the compound at pH 7.4; type: physicochemical
Summary of the method: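 Partition coefficient measured between n-octanol and phosphate buffer pH 7.4, with concentrations read by UV–visible spectrophotometry.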

Intestine = experiment: Prodrug conversion in rat small intestine homogenate assessed as half life of hydrolysis; type: ADME, tissue-based; conditions: tissue homogenate
Summary of the method: (§4)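 Prodrug solution in buffer (250 µg/mL) added to rat stomach or small intestinal homogenate pre-equilibrated at 37 ± 0.5 °C. Samples taken at intervals, centrifuged, supernatant filtered and analysed by RP-HPLC at 211 nm for residual prodrug and released rhein/boswellic acid. Rate constant from log residual prodrug vs time slope; triplicate, mean rate constant.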

[7] = Drug excretion in po dosed Wistar rat feces assessed as rhein up to 24 hrs; type: ADME, organism-based; conditions: in vivo; summary of the method: as §3
[8] = Chemical stability of the compound in HCl buffer at pH 1.2; type: physicochemical; summary of the method: as §1
Blood [9] = experiment: Drug uptake in po dosed Wistar rat blood at 6 hrs; type: ADME, organism-based; conditions: in vivo; summary of the method: as §2
[10] = Drug excretion in po dosed Wistar rat urine assessed as boswellic acid up to 24 hrs; type: ADME, organism-based; conditions: in vivo; summary of the method: as §3
Plasma = experiment: Prodrug conversion in 80% human plasma assessed as half life of hydrolysis; type: ADME, cell-free
Summary of the method: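 80% human plasma prepared in 0.05 M phosphate buffer pH 7.4; prodrug methanol stock (250 µg/mL) mixed 1:1 with plasma and incubated at 37 ± 0.5 °C over 7 h. At intervals, centrifuged cold, supernatant protein-precipitated with methanol, recentrifuged, filtered and analysed by RP-HPLC for residual prodrug and released rhein/boswellic acid. Rate constant from log residual prodrug vs time; triplicate.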

Blood [11] = experiment: Drug uptake in po dosed Wistar rat blood at 5 hrs; type: ADME, organism-based; conditions: in vivo; summary of the method: as §2
Blood [12] = experiment: Drug uptake in po dosed Wistar rat blood at 4 hrs; type: ADME, organism-based; conditions: in vivo; summary of the method: as §2
[13] = Drug excretion in po dosed Wistar rat urine assessed as rhein up to 24 hrs; type: ADME, organism-based; conditions: in vivo; summary of the method: as §3
Blood [14] = experiment: Drug uptake in po dosed Wistar rat blood at 7 hrs; type: ADME, organism-based; conditions: in vivo; summary of the method: as §2
[15] = Drug excretion in po dosed Wistar rat urine up to 24 hrs; type: ADME, organism-based; conditions: read-out: Drug excretion; summary of the method: as §3
Stomach = experiment: Metabolic stability in rat stomach homogenate; type: ADME, tissue-based; conditions: tissue homogenate; summary of the method: as §4
Blood [16] = experiment: Prodrug conversion in po dosed Wistar rat blood assessed as boswellic acid production from 4 to 7 hrs; type: ADME, organism-based; conditions: in vivo; summary of the method: as §2
Blood [17] = experiment: Drug uptake in po dosed Wistar rat blood at 2 hrs; type: ADME, organism-based; conditions: in vivo; summary of the method: as §2

Row | Compound | t1/2 [1] | Drug uptake (Blood [2]) | Drug excretion [3] | dose excreted at 24 h [4] | Drug metabolism (Blood [5]) | logD [6] | t1/2 (Intestine) | Drug excretion [7] | Stability [8] | Drug uptake (Blood [9]) | Drug excretion [10] | t1/2 (Plasma) | Drug uptake (Blood [11]) | Drug uptake (Blood [12]) | Drug excretion [13] | Drug uptake (Blood [14]) | dose excreted at 24 h [15] | Stability (Stomach) | Drug metabolism (Blood [16]) | Drug uptake (Blood [17])
1 | CC1(C)CC[C@]2(C)CC[C@]3(C)C(=CC[C@@H]4[C@@]5(C)CC[C@@H](O)[C@](C)(C(=O)Oc6cccc7c6C(=O)c6c(OC(=O)[C@@]8(C)[C@H](O)CC[C@@]9(C)[C@H]8CC[C@]8(C)[C@@H]9CC=C9[C@@H]%10CC(C)(C)CC[C@]%10(C)CC[C@]98C)cc(C(=O)O)cc6C7=O)[C@@H]5CC[C@]43C)[C@@H]2C1 | 3.205 h | 70.43% | 4.59% | 3.1% | Active | 2.57 | 2.672 h | Not Active | Stable | 12% | 8.9% | 3.102 h | 22% | 34.5% | 7.1% | 3.4% | 6.2% | Stable | Active | 93.6%
2 | O=C(O)c1cc(O)c2c(c1)C(=O)c1cccc(O)c1C2=O [RHEIN] | – | – | – | – | – | 0.24 | – | – | – | – | – | – | – | – | – | – | – | – | – | –
